For one data set, the system named is CAKI-1. The data set can be described thus: cells. To be noted: Homo sapiens, CAKI-1, 168 h, read-out: pIC50 (converted).
In a further data set the test system is DU-145. The data set is described as follows: cells. To be noted: Homo sapiens, DU-145, 168 h, read-out: pIC50 (converted).
In data set [1] the test system is MDA-MB-468. The data set is described as follows: Induction of apoptosis in human MDA-MB-468 cells assessed as early apoptotic cells at 1 uM measured after 72 hrs in presence of PARP inhibitor olaparib by Annexin V-FITC/propidium iodide staining based flow cytometry (reference value: 3.88%). It counts as functional. (In general: In flow cytometry, cells or beads pass a laser one at a time.)

For another data set, the system named is A549. The data set is described as follows: cells. To be noted: Homo sapiens, A549, 168 h, read-out: pIC50 (converted).
Data set [2] has as its system MDA-MB-468. The data set can be described thus: Antitumor activity against human MDA-MB-468 cells xenografted in BALB/c mouse assessed as tumor growth inhibition at 27.5 mg/kg, ip administered every 2 days for 34 days and measured at 2 days interval during compound dosing in presence of PARP inhibitor olaparib relative to control. It counts as functional. Conditions: MDA-MB-468, ip, read-out: TGI.

The subject of data set [3] is MDA-MB-468. The data set can be described thus: Inhibition of PI3K in human MDA-MB-468 cells assessed as reduction in BRCA1 mRNA level at 1 uM in presence of PARP inhibitor olaparib by Trizol reagent-based RT-PCR analysis. It counts as cell-based. In outline: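 Total RNA from treated MDA-MB-468 cells extracted with TRIzol. BRCA1 or BRCA2 mRNA quantified by real-time PCR with GAPDH as internal control. Results given as fold change relative to the internal control. Mean ± SD of three independent experiments.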

For the next data set, the system named is Ramos. The data set is described as follows: cells. To be noted: Homo sapiens, 168 h, read-out: pIC50 (converted).
In data set [4] the test system is MDA-MB-468. The data set can be described thus: Induction of apoptosis in human MDA-MB-468 cells assessed as necrotic cells at 1 uM measured after 72 hrs in presence of PARP inhibitor olaparib by Annexin V-FITC/propidium iodide staining based flow cytometry (reference value: 0.13%). The format is functional.
A further data set relates to MDA-MB-231. The data set can be described thus: cells. To be noted: Homo sapiens, MDA-MB-231, 168 h, read-out: pIC50 (converted).
For data set [5], the system named is MDA-MB-468. The data set is described as follows: Induction of DNA damage in human MDA-MB-468 cells at 1 uM measured after 72 hrs in presence of PARP inhibitor olaparib by comet assay. It counts as functional, cell-based. A digest of the protocol:
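MDA-MB-468 cells treated for 72 h, harvested and run in a neutral comet assay. Ethidium bromide staining after electrophoresis. About 200 cell images per group analysed with CASP. DNA damage scored as tail intensity (percentage DNA in tail) and olive tail moment. Mean ± SD of three independent experiments.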

Data set [6] is described as follows: Toxicity in BALB/c mouse xenografted with human MDA-MB-468 cells assessed as mortality at 27.5 mg/kg, ip administered every 2 days for 34 days. It counts as organism-based. To be noted: in vivo. A digest of the protocol: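 Nude mice bearing subcutaneous right-flank MDA-MB-468 tumours (2 × 10^6 exponential-phase cells implanted). Randomised at about 100 mm³ tumour volume; 6 mice per group. Dosed ip every 2 days for 34 days. Vehicle controls received PBS with 5% DMSO. Body weight and tumour size recorded every 2 days; tumour volume calculated as ab²/2 from caliper diameters.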
On the technique in general: Xenograft models place foreign cells or tissue in a host animal.

Data set [7] concerns MDA-MB-468. The data set is described as follows: Antitumor activity against human MDA-MB-468 cells xenografted in BALB/c mouse assessed as tumor growth inhibition at 27.5 mg/kg, ip administered every 2 days for 34 days and measured at 2 days interval during compound dosing relative to control. It counts as functional. To be noted: MDA-MB-468, ip, read-out: TGI.
Another data set has as its system HCT-116. The data set can be described thus: Potency index, ratio of BKM120 IC50 to test compound IC50 for antiproliferative activity against human HCT116 cells. It counts as functional.
Data set [8] has as its system Mus musculus. The data set can be described thus: In vivo inhibition of PI3K in BALB/c mouse xenografted with human MDA-MB-468 cells assessed as reduction in AKT phosphorylation at S473 residue at 50 mg/kg, ip administered every 2 days for 34 days measured post-last dose by Western blot analysis. The format is functional, organism-based.
For data set [9], the system named is MDA-MB-468. The data set can be described thus: Inhibition of PI3K in human MDA-MB-468 cells assessed as reduction in pS6 phosphorylation at S240 residue at 1 uM measured after 6 to 72 hrs by Western blot analysis. The format is cell-based. In outline: (§1)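 MDA-MB-468 cells seeded overnight, then exposed for 6 h; control medium contained 1‰ DMSO. Lysates run on 8–12% SDS-PAGE and transferred to PVDF. Blots blocked in 5% BSA/TBST and probed for pAKT-Ser473/total AKT or pS6-Ser240/total S6, with β-actin as loading control. HRP secondary with ECL detection; bands quantified by densitometry. Three independent experiments.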
For orientation: Immunoblotting shows a protein as a band on a membrane.

Data set [10] concerns the target Phosphatidylinositol 4,5-bisphosphate 3-kinase catalytic subunit beta isoform (Homo sapiens, UniProt P42338). The data set is described as follows: Inhibition of PI3Kbeta (unknown origin) using PIP2 as substrate measured after 1 hr by ADP-glo plus luminescence assay.
In data set [11] the test system is MDA-MB-468. The data set can be described thus: Induction of apoptosis in human MDA-MB-468 cells xenografted in BALB/c mouse assessed as increase in cleaved PARP expression at 50 mg/kg, ip administered every 2 days for 34 days measured post last dose by Western blot analysis. It counts as functional, organism-based.
The test system of data set [12] is Mus musculus. The data set is described as follows: In vivo activation of ERK in BALB/c mouse xenografted with human MDA-MB-468 cells assessed as increase in ERK autophosphorylation at T202 residue at 50 mg/kg, ip administered every 2 days for 34 days measured post-last dose by Western blot analysis. It counts as functional, organism-based.
Data set [13] concerns the target Poly [ADP-ribose] polymerase 2 (Homo sapiens, UniProt Q9UGN5). The data set is described as follows: Inhibition of recombinant human PARP2 using histone as substrate after 1 hr in presence of biotinylated NAD+ by ELISA.
Data set [14] has as its target Phosphatidylinositol 4,5-bisphosphate 3-kinase catalytic subunit gamma isoform (Homo sapiens, UniProt P48736). The data set can be described thus: Inhibition of PI3Kgamma (unknown origin) using PIP2 as substrate measured after 1 hr by ADP-glo plus luminescence assay.
In data set [15] the target is Phosphatidylinositol 4,5-bisphosphate 3-kinase catalytic subunit delta isoform (Homo sapiens, UniProt O00329). The data set can be described thus: Inhibition of PI3Kdelta (unknown origin) using PIP2 as substrate measured after 2 hrs by ADP-glo plus luminescence assay. A digest of the protocol: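 ADP-Glo Plus luminescence assay in 50 µL of 10 mM Tris-HCl pH 7.5 with 25 µM ATP, 9.75 µM PIP2, 4 mM MgCl2, 50 mM NaCl, 0.05% Chaps, 1 mM DTT, 5% glycerol and 2% DMSO. Enzyme: PI3Kα and β at 60 ng/mL, δ at 45 ng/mL. Ten-point 3-fold dilutions from 1 µM. Incubation at room temperature for 1 h (α, β) or 2 h (δ). IC50 by nonlinear regression.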

Data set [16] deals with MDA-MB-468. The data set is described as follows: Potency index, ratio of BKM120 IC50 to test compound IC50 for antiproliferative activity against human MDA-MB-468 cells. The format is functional.
The test system of data set [17] is MDA-MB-468. The data set can be described thus: Inhibition of PI3K in human MDA-MB-468 cells assessed as reduction in AKT phosphorylation at S473 residue at 1 uM measured after 6 to 72 hrs by Western blot analysis. It counts as cell-based. In outline: as §1

Active and inactive are the calls of the source. The rule behind the calls is not given here.

Sequence of Phosphatidylinositol 4,5-bisphosphate 3-kinase catalytic subunit delta isoform (O00329 whole entry, canonical isoform): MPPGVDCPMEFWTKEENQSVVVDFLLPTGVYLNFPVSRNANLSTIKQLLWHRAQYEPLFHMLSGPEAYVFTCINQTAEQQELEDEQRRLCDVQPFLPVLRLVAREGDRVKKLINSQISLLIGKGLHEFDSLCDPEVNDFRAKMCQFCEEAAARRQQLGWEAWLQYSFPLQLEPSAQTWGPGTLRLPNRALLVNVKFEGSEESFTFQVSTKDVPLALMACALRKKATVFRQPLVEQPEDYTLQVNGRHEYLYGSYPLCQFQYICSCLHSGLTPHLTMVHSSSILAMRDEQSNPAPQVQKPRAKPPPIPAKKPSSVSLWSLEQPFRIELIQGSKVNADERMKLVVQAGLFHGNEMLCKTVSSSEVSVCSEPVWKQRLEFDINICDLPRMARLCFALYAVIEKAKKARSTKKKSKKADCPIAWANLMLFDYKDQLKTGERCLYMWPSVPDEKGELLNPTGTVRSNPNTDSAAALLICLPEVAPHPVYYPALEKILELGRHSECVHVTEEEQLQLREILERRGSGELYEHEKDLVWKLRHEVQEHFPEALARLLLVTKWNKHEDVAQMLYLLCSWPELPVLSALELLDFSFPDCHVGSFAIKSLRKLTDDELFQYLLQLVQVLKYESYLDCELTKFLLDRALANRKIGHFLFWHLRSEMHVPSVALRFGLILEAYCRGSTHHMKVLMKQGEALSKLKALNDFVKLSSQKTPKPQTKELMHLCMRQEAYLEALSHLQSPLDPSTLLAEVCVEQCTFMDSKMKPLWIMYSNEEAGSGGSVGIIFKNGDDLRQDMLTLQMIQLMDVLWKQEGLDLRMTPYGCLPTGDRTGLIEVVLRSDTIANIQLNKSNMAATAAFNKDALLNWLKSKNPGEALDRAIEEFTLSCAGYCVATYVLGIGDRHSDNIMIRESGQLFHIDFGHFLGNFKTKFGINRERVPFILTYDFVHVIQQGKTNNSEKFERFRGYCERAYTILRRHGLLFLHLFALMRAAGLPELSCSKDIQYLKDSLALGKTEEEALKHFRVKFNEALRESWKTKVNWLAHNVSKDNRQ
Sequence of Poly [ADP-ribose] polymerase 2 (Q9UGN5 whole entry, canonical isoform): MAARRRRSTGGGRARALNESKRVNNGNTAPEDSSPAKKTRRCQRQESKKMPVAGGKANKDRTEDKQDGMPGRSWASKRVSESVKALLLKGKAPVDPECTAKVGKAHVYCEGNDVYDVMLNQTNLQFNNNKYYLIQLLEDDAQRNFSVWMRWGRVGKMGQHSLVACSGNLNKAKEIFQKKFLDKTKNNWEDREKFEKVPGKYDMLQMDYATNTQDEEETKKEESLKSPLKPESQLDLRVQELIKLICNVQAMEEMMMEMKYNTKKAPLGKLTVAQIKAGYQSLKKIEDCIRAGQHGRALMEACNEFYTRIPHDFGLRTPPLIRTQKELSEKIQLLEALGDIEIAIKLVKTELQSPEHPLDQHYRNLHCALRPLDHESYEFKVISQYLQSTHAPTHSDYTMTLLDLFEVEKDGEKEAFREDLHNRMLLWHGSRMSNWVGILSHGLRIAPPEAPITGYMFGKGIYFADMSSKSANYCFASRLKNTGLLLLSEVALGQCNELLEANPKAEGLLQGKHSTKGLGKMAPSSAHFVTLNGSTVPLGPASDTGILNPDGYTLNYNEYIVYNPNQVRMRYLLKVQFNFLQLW
Sequence of Phosphatidylinositol 4,5-bisphosphate 3-kinase catalytic subunit gamma isoform (P48736 whole entry, canonical isoform): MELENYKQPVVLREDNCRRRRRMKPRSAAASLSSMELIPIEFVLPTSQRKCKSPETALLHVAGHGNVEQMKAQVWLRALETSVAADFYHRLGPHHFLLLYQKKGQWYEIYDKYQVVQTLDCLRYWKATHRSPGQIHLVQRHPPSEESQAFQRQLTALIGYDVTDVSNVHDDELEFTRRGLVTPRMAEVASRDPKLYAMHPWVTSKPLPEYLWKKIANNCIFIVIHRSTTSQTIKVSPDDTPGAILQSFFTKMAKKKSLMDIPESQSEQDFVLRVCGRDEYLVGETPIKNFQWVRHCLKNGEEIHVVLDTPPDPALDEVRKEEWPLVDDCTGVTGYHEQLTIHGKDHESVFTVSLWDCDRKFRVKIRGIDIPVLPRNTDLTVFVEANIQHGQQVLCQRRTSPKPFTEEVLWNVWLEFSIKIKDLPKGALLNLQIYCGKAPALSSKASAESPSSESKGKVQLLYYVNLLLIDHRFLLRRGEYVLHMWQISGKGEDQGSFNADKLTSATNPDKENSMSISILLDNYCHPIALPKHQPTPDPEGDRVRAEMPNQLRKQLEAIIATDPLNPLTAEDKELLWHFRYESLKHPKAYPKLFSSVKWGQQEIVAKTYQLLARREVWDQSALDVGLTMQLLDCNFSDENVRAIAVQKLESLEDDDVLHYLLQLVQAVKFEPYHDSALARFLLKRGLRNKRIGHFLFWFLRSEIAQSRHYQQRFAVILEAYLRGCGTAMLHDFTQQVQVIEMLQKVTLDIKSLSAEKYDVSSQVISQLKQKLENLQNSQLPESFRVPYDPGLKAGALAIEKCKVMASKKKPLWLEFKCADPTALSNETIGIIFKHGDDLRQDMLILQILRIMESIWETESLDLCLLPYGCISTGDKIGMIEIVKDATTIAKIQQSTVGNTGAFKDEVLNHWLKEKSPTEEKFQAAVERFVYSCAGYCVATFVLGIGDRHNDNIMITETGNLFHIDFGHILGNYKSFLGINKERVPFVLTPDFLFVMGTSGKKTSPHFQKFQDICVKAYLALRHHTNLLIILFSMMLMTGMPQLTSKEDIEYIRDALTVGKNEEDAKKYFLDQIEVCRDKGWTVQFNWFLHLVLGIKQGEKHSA
Sequence of Phosphatidylinositol 4,5-bisphosphate 3-kinase catalytic subunit beta isoform (P42338 whole entry, canonical isoform): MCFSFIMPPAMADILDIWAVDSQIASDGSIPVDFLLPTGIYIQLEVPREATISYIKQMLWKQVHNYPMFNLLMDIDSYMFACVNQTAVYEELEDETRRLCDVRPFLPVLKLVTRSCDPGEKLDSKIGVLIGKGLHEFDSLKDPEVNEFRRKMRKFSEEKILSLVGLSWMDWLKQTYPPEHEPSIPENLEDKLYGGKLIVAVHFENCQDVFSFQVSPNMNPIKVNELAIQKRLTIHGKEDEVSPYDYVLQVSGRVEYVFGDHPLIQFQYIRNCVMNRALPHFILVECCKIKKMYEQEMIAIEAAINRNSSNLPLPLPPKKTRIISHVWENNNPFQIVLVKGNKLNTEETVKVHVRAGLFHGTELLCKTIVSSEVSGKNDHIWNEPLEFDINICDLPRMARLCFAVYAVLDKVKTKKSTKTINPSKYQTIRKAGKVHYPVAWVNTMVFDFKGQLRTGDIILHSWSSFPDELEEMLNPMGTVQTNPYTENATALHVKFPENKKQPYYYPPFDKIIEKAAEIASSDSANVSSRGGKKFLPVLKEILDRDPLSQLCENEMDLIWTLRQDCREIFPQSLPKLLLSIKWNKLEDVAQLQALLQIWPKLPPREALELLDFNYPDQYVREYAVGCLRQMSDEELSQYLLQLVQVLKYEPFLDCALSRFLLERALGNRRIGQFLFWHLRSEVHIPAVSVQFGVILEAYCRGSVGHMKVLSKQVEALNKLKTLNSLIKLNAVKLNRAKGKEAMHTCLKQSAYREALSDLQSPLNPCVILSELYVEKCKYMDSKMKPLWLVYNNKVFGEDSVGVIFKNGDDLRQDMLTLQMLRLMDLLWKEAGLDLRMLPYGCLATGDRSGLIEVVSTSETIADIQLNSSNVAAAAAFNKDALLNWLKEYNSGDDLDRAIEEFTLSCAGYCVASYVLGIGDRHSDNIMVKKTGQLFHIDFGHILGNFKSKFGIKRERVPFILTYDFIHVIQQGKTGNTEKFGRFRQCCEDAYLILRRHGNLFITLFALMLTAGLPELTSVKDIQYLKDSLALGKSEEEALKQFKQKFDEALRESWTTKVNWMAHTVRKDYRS

Turning to `Nc1cc(C(F)(F)F)c(-c2cc(N3CCOCC3)nc(N3CCOCC3)n2)cn1` [BUPARLISIB], the IC50 was 1860 nM in the data set with CAKI-1; 1170 nM in the data set on DU-145; 646 nM with A549; 1170 nM in the data set with Ramos; 1580 nM in the data set on MDA-MB-231. Further, the Activity with MDA-MB-468 [1] is 9.21%; with MDA-MB-468 [4], 1.48%; in data set [6], “Non-Toxic”. Further, the results for the inhibition in vivo at 27.5 mg/kg in the data set on MDA-MB-468 [2] and in the data set with MDA-MB-468 [7] were 48.4% and 33.4%, respectively. Besides, the inhibition entry in the data set with MDA-MB-468 [3] is “Active”. The outcome with MDA-MB-468 [5] was Active.

For the compound `Nc1cc(C(F)(F)F)c(-c2nc3c(c(N4CCOCC4)n2)CCN(C(=O)c2cc(Cc4n[nH]c(=O)c5ccccc45)ccc2F)C3)cn1`, the “Ratio IC50” value in the data set on HCT-116 and in the data set on MDA-MB-468 [16] was “>=4” throughout. Besides, the inhibition result in the data set with Mus musculus [8], in the data set on MDA-MB-468 [9] and in the data set with MDA-MB-468 [17] was “Active” in each case. For the same compound, the IC50 in data set [10] was 288 nM; in data set [13], 3.63 nM; in data set [14], 832 nM; in [15] it was 7.41 nM. The result in the data set on MDA-MB-468 [11] and in the data set on Mus musculus [12] was Active.

The values above are taken from ChEMBL document CHEMBL4376860, “Discovery of Novel Dual Poly(ADP-ribose)polymerase and Phosphoinositide 3-Kinase Inhibitors as a Promising Strategy for Cancer Therapy” (J Med Chem, 2020).
